The record followed here is ChEMBL document CHEMBL1133681, “Synthesis and opioid receptor affinity of a series of 2, 4-diaryl-substituted 3,7-diazabicylononanones” (J Med Chem, 2000).

A word on the inhibition: it is the relative decrease from the control value, in per cent. As a reminder, the Ki is a dissociation constant, usually derived from enzyme kinetics or from competition with a known ligand. For orientation: ED50 means the dose at which the effect has come halfway, by size or by number of responders. A lower ED50 goes with an effect at a small dose.

For data set [1], the target named is Mu-type opioid receptor (Rattus norvegicus) (UniProt P33535). The data set is described as follows: Inhibition against [3H]naloxone opioid receptor mu 1 in rat brain membranes at 1 umol/L. It is filed as cell membranes. In short, it runs like this:
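Rat brain membranes (without cerebellum); 1 nM [3H]naloxone; preincubation 37 °C 40 min; incubation 50 mM Tris-HCl pH 7.4, 25 °C 30 min; nonspecific binding with 10^-5 M naloxone; triplicate, GF/B filtration, three ice-cold washes, scintillation counting.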

Data set [2] addresses T1, Kappa-type opioid receptor (Homo sapiens, UniProt P41145). Description: (§1) Inhibition against [3H]diprenorphine human Opioid receptor kappa 1 at 10 umol/L.
For data set [3], the target named is Delta-type opioid receptor (Rattus norvegicus) (UniProt P33533). The data set is described as follows: Inhibition against [3H]D-Ala-deltorphin opioid receptor delta 2 in rat brain membranes at 1 umol/L. It is filed as cell membranes. In short, it runs like this: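 Rat brain membranes (without cerebellum, pons, medulla oblongata); 1 nM [3H]-D-Ala-deltorphine; no preincubation; 50 mM Tris-HCl pH 7.4 with BSA and 4.5 mM MgCl2; 37 °C 90 min; nonspecific binding with 10^-5 M naloxone; triplicate, GF/B filtration, scintillation counting.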
Chain of Delta-type opioid receptor (Rattus norvegicus) (P33533 whole entry): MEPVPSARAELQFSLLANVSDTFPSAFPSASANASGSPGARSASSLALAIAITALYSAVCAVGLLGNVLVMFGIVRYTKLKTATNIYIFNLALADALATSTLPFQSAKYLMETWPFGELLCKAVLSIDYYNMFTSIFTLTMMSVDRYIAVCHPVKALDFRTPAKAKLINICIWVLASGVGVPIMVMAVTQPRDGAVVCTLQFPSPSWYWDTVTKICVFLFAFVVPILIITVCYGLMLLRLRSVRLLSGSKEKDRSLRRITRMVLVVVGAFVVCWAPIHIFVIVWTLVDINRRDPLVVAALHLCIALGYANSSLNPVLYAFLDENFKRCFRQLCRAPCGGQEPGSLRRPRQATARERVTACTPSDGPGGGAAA

For data set [4], the target named is Kappa-type opioid receptor (Rattus norvegicus) (UniProt P34975). The data set is described as follows: Inhibition against [3H]-CI 977 rat Opioid receptor kappa 1 at 10 umol/L.
Chain of Kappa-type opioid receptor (Rattus norvegicus) (P34975 whole entry, looked up): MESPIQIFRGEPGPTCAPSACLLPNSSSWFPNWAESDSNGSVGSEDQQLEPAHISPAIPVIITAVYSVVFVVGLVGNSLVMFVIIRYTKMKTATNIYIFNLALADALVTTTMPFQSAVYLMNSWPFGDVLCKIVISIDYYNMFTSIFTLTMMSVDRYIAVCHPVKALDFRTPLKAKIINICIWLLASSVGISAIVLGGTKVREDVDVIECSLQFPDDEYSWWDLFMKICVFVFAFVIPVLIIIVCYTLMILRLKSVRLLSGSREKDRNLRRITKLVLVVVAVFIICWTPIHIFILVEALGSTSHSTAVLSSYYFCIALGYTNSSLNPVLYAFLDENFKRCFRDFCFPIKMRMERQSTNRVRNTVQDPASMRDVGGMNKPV
A short description of data set [5]: Acid dissociation constant was measured in experiment 2. The settings on record: read-out: pKa2. The format is ADME.
Data set [6] is described as follows: Acid dissociation constant was measured in experiment 4. It is filed as ADME. The following applies: read-out: pKa4.
The nature of data set [7]: Acid dissociation constant was measured in experiment 3. The format is ADME. The settings on record: read-out: pKa3.
Data set [8] addresses Delta-type opioid receptor (Rattus norvegicus) (UniProt P33533). The data set is described as follows: Inhibition against [3H]DPDPE Opioid receptor delta 1 in rat brain membranes at 1 umol/L. It is filed as cell membranes. In short, it runs like this:
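Rat brain membranes (without cerebellum, pons, medulla oblongata); 0.25 nM [3H]Cl-DPDPE; preincubation 25 °C 30 min; 50 mM Tris-HCl pH 7.4 with BSA, 45 μM PMSF, 4.5 mM MgCl2; 25 °C 240 min; nonspecific binding with 10^-3 M naloxone; triplicate, filtration, scintillation counting.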

The nature of data set [9]: Acid dissociation constant was measured in experiment 1. The following applies: read-out: pKa1. It is filed as ADME.
For data set [10], the target named is T1, Kappa-type opioid receptor. The description is as §1. This is another data set of the same source.
Data set [11] concerns the target T1, Kappa-type opioid receptor. The data set is described as follows: Inhibition against [3H]diprenorphine human Opioid receptor kappa 1.
Data set [12] concerns the target Kappa-type opioid receptor (Mus musculus) (UniProt P33534). Description: Antinociceptive activity evaluated against Opioid receptor kappa 1 in mice by writhing test (administered intravenously). In short, it runs like this: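 Male NMRI mice (31-37 g); writhing induced by ip 0.35 mL of 0.02% phenylquinone; writhes counted 5–20 min after phenylquinone; food and water withdrawn during test; compound given iv; ED50 derived.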

The target is the same in data set [13]. Description: Antinociceptive activity evaluated against Opioid receptor kappa 1 in mice by tail-flick assay (administered intravenously). The gist of the method:
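Male NMRI mice (23-26 g), group-housed, ~22 °C, 12-h light-dark cycle; food and water withdrawn during testing; compound given iv; tail-flick response; ED50 derived.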
For orientation: Hot-plate and tail-flick tests time the reaction to a heat stimulus.

Data set [14] has as its target T1, Kappa-type opioid receptor. The data set is described as follows: Inhibition against [3H]diprenorphine human Opioid receptor kappa 1 at 10 uM/L.
Data set [15] deals with T1, Kappa-type opioid receptor. Description: Inhibition against [3H]diprenorphine human Opioid receptor kappa 1 […] at 10 umol/L. It is filed as cell membranes.

The structures appear in SMILES notation. Values joined by “and” are separate entries in the source; they are usually repeats but may differ in a detail not shown here. Identical values can stand only once.

Chain of Mu-type opioid receptor (Rattus norvegicus) (P33535 whole entry): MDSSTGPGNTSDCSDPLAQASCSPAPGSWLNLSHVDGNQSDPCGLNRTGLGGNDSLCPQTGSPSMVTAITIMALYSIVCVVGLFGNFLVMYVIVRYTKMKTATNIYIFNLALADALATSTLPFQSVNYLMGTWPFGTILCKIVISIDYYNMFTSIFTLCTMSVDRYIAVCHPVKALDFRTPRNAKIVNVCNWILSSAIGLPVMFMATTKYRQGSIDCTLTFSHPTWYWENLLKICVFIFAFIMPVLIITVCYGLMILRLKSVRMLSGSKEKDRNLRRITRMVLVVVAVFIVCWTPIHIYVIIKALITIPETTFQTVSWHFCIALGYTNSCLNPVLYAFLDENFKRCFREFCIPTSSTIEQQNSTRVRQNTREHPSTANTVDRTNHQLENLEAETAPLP
T1 sequence (P41145 whole entry): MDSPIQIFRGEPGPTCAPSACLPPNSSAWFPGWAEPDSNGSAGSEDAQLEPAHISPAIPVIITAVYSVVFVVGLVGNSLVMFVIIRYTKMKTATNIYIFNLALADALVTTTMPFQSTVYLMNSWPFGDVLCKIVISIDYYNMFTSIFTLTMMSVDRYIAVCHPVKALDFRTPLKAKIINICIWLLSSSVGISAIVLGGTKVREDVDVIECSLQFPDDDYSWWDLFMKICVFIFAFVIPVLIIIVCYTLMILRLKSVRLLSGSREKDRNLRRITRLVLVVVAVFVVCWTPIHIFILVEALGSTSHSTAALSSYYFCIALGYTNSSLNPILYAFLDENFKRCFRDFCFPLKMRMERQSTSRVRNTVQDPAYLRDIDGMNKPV
Chain of Kappa-type opioid receptor (Mus musculus) (P33534 whole entry): as the sequence (P34975 whole entry, looked up) above, with E11D, A17S, P51S, V308A counted along it

As for `COC(=O)C12CN(C)CC(C(=O)OC)(C1=O)C(c1ccccc1Cl)N(C)C2c1ccccc1Cl` (stereo unspecified), the inhibition in [1] stood at 2.7%; in data set [2], 65.4%; in data set [3], 1.9%.
Regarding `COC(=O)C12C[N+](C)(C)CC(C(=O)OC)(C1=O)C(c1ccccn1)N(C)C2c1ccccn1` (stereo unspecified), the inhibition in data set [1] came out at 29.2%; in data set [3] it was 3.3%; in data set [4], 96.4%.
Turning to `COC(=O)C12CN(C)CC(C(=O)OC)(C1=O)C(c1cccc(O)c1)N(C)C2c1cccc(O)c1` (stereo unspecified), the pKa in data set [5] was 7.97; in data set [6] it was 9.21; in data set [7] it was 9.12; in data set [9] it was 10.3. For the same molecule, the figures for the inhibition in data set [8] and in data set [1] were 27% and 35.6%, respectively.
Consider `CCOC(=O)C12CN(C)CC(C(=O)OCC)(C1=O)C(c1cccc([N+](=O)[O-])c1)N(C)C2c1cccc([N+](=O)[O-])c1` (stereo unspecified), for which the inhibition was 2.3% in data set [1], 6.1% in data set [3] and 5.9% in [4].
On to `CN1CC2(C(=O)O)C(=O)C(C(=O)O)(C1)C(c1ccccc1)N(C)C2c1ccccc1` (stereo unspecified), for which the affinity in data set [10] corresponds to a Ki of 210 nM. The inhibition in data set [8] is -0.3%; in data set [1], 14.5%; in data set [3], -1.6%.
In the case of `COC(=O)C12CN(C)CC(C(=O)OC)(C1=O)C(c1ccc(Cl)cc1)N(C)C2c1ccc(Cl)cc1` (stereo unspecified), the inhibition in [1] was 2.2%; in [2], 63%; in [3], -2.1%.
For `COC(=O)C12CN(C)CC(C(=O)OC)(C1=O)C(c1ccc3ccccc3n1)N(C)C2c1ccc2ccccc2n1` (stereo unspecified), the inhibition is 36.6% in data set [1] and 11.8% in data set [3]. Moreover, affinity in data set [11] was put at a Ki of 190 nM.
In the case of `COC(=O)C12CN(C)CC(C(=O)OC)(C1=O)C(c1cccc(F)c1)N(C)C2c1cccc(F)c1` (stereo unspecified), the pKa in data set [5] turned out to be 10.7; in data set [9], 13.1. The inhibition in data set [1] was determined as 5%; in [3], 3.2%. The Ki in data set [11] was 26 nM.
As to `COC(=O)C12CN(C)CC(C(=O)OC)(C1=O)C(c1ccccc1[N+](=O)[O-])N(C)C2c1ccccc1[N+](=O)[O-]` (stereo unspecified), the inhibition was 2.9% in data set [1], 3.4% in data set [2] and -1.1% in data set [3].
For `COC(=O)C12CN(C)CC(C(=O)OC)(C1=O)C(c1ccccc1F)N(C)C2c1ccccc1F` (stereo unspecified) the same measures were -9.2%, 47.7% and 1.5%.
In the case of `COC(=O)C12CN(C)CC(C(=O)OC)(C1=O)C(c1ccc(Cl)c(Cl)c1)N(C)C2c1ccc(Cl)c(Cl)c1` (stereo unspecified), the inhibition in [1] is 6.1%; in data set [2], 38.9%; in [3] it was -5.3%.
For `COC(=O)C12CN(C)CC(C(=O)OC)(C1=O)C(c1ccnc3ccccc13)N(C)C2c1ccnc2ccccc12` (stereo unspecified), the inhibition in [1] was -7.1%; in data set [2], 25.8%; in [3], 1.2%.
`COC(=O)C12CN(C)CC(C(=O)OC)(C1=O)C(c1ccccn1)N(C)C2c1ccccn1` (stereo unspecified): the figures for the pKa in data set [6] and in data set [7] were 2.03 and 3.47, respectively. For the same molecule, the ED50 in data set [12] was 1.05 mg/kg; in data set [13] it was 6.7 mg/kg. Further, the inhibition in data set [8] is 5%; in [1] it was 32.4% and 20% and 37.6%; in [2], 65% and 62.6%; in [14], 61.7%; in data set [3] it was -5.9% and -6.6%.
`COC(=O)C12CN(C)CC(C(=O)OC)(C1=O)C(c1cccc(C)c1)N(C)C2c1cccc(C)c1` (stereo unspecified): the values for the inhibition in [8] and in data set [1] were 3.4% and -5.9%, respectively.
Turning to `COC(=O)C12CN(C)CC(C(=O)OC)(C1=O)C(c1cccc([N+](=O)[O-])c1)N(C)C2c1cccc([N+](=O)[O-])c1` (stereo unspecified), the inhibition in [8] was 14%; in data set [2], 10%; in data set [3] it was -7.9%.
On to `COC(=O)C12CN(C)CC(C(=O)OC)(C1=O)C(c1cccc(OC)c1)N(C)C2c1cccc(OC)c1` (stereo unspecified), for which the inhibition was 52.2% in data set [2] and -1.6% in data set [3].
Turning to `COC(=O)C12CN(C)CC(C(=O)OC)(C1=O)C(c1ccc(O)cc1)N(C)C2c1ccc(O)cc1` (stereo unspecified), the inhibition was found to be 14.2% in [1], 8.4% in [2] and 7.3% in [3].
The molecule `COC(=O)C12CN(C)CC(C(=O)OC)(C1=O)C(c1ccc(F)cc1)N(C)C2c1ccc(F)cc1` (stereo unspecified) gave a Ki in data set [10] of 140 nM. For the same molecule, the figures for the inhibition in data set [1] and in [3] were 10.1% and 0.4%, respectively.
For `CCOC(=O)C12CN(C)CC(C(=O)OCC)(C1=O)C(c1cccc(O)c1)N(C)C2c1cccc(O)c1` (stereo unspecified), the inhibition in [1] is 10.5%; in [2] it was 92.7%; in [3], 6.9%.
In the same order, the values of `COC(=O)C12CN(C)CC(C(=O)OC)(C1=O)C(c1ccc(C#N)cc1)N(C)C2c1ccc(C#N)cc1` (stereo unspecified) are 5.6%, 17.2% and 3.2%.
Regarding `CCOC(=O)C12CN(C)CC(C(=O)OCC)(C1=O)C(c1ccc(Cl)cc1)N(C)C2c1ccc(Cl)cc1` (stereo unspecified), the values for the inhibition in [1] and in data set [3] were -5% and 1.8%, respectively. In addition, the Ki in data set [11] was 1980 nM.
With `COC(=O)C12CN(C)CC(C(=O)OC)(C1=O)C(c1cccc(C#N)c1)N(C)C2c1cccc(C#N)c1` (stereo unspecified), the inhibition in [1] stood at 9.3%; in data set [2], 35.5%; in data set [3], 5%.
As for `COC(=O)C12CN(C)CC(C(=O)OC)(C1=O)C(c1ccc3ccccc3c1)N(C)C2c1ccc2ccccc2c1` (stereo unspecified), the inhibition is 18.6% in data set [2] and -2.1% in [3].
With `COC(=O)C12CN(C)CC(C(=O)OC)(C1=O)C(c1cccc(Cl)c1)N(C)C2c1cccc(Cl)c1` (stereo unspecified), the inhibition in [15] was 42.3%; in data set [8] it was -0.8%; in data set [1] it was 8.8%. For the same molecule, the pKa in data set [5] is 9.51; in [9], 10.6.
`COC(=O)C12CN(C)CC(C(=O)OC)(C1=O)C(c1ccc([N+](=O)[O-])cc1)N(C)C2c1ccc([N+](=O)[O-])cc1` (stereo in doubt): the inhibition in data set [1] is 4.6%; in data set [3] it was -3.1%.
With `COC(=O)C12CN(C)CC(C(=O)OC)(C1=O)C(c1ccc(OC)cc1)N(C)C2c1ccc(OC)cc1` (stereo unspecified), the Ki in data set [10] was 18 nM. The figures for the pKa in [5] and in [9] were 5.51 and 9.05, respectively. Besides, the inhibition came to 26.5% in [1] and 3% in data set [3].
Turning to `COC(=O)C12CN(C)CC(C(=O)OC)(C1=O)C(c1cccnc1)N(C)C2c1cccnc1` (stereo unspecified), the inhibition in data set [1] was found to be 30.7%; in data set [2] it was 54.8%; in data set [3], 1.1%.
Regarding `COC(=O)C12CN(C)CC(C(=O)OC)(C1=O)C(c1cccc3ccccc13)N(C)C2c1cccc2ccccc12` (stereo unspecified), the inhibition in data set [2] came out at 7.8%; in data set [3], 1.8%.
On to `COC(=O)C12CN(C)CC(C(=O)OC)(C1=O)C(c1ccncc1)N(C)C2c1ccncc1` (stereo unspecified), for which the inhibition is 3.1% in data set [1], 12.5% in data set [2] and -9% in data set [3].
Consider `COC(=O)C12CN(C)CC(C(=O)OC)(C1=O)C(c1ccc([N+](=O)[O-])cc1)N(C)C2c1ccc([N+](=O)[O-])cc1` (trans isomer), for which the inhibition in [1] was 4.8%; in data set [3] it was -4%; in [4], 27.8%.
